# Source: ChEMBL document CHEMBL1152759, “Design, synthesis, and biological evaluation of novel quinoline derivatives as HIV-1 Tat-TAR interaction inhibitors” (Bioorg Med Chem, 2009)
# Tests used:
# [1] = Cytotoxicity against human CEM cells; assay type: cell-based; conditions: CEM (CCRF-CEM) cells, read-out: TC50 (the source's name)
# Method in brief: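 Uninfected CEM cells exposed to compound dilutions; TC50 is the concentration giving 50% inhibition of cell proliferation.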
# [2] = system: Simian immunodeficiency virus; assay: Antiviral activity against SIV in human CEM cells assessed as protection against virus-induced cytopathogenicity; assay type: functional, organism-based; conditions: CCRF-CEM
# Method in brief: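 SIV syncytium assay: CEM174 cells at 2 × 10^5 cells/ml infected with 100 TCID50 SIV per well, given dilutions of compound; 5 days at 37 °C, 5% CO2, humidified air. Giant (syncytium) cell formation scored microscopically. EC50 = concentration protecting cells from SIV cytopathogenicity by 50%.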
# [3] = Selectivity index, ratio of TC50 for human CEM cells to EC50 for SIV in human CEM cells
# Nucleic Acid = assay: Inhibition of HIV1 Tat-TAR RNA interaction-mediated transactivation in human 293T cells assessed as CAT gene expression at 30 uM after 24 hrs by ELISA; values are per cent of control; conditions: Human immunodeficiency virus 1
SMILES,EC50 [2] [µM],CC50 [1] [µM],Ratio [3],"level, % of control (Nucleic Acid) [%]"
O=C(NCCO)c1cn(CCO)c2ccccc2c1=O,7.3,> 100,>13,
C[C@@H](CO)NC(=O)c1cnc2ccccc2c1Cl,7,> 100,>14,
COC(=O)[C@H](CO)NC(=O)c1cnc2c(F)cc(F)cc2c1Cl,8.8,> 100,>11,
O=C(NCCO)c1cn(Cc2ccccc2)c2ccccc2c1=O,6,> 100,>16,63.9
COC(=O)[C@H](Cc1ccccc1)NC(=O)c1cnc2ccccc2c1Cl,7.9,> 100,>13,
CCOC(=O)[C@H](CO)NC(=O)c1cnc2ccccc2c1Cl,4.7,> 100,>21,
COC(=O)[C@H](CC(C)C)NC(=O)c1cnc2ccccc2c1Cl,9.4,49.1,5.2,
COC(=O)[C@H](CO)NC(=O)c1cnc2c(C)cccc2c1Cl,2.8,> 100,>36,
COC(=O)C[C@H](NC(=O)c1cnc2ccccc2c1Cl)C(=O)OC,,,,58.7
O=C(NCCO)c1c[nH]c2ccc(Oc3ccccc3)cc2c1=O,4.9,> 100,>20,
COC(=O)[C@H](CO)NC(=O)c1cnc2cc(C)ccc2c1Cl,4.7,59.6,13,53.3
COC(=O)[C@H](CO)NC(=O)c1cnc2cc(Cl)ccc2c1Cl,8.2,> 100,>12,
COC(=O)[C@H](CO)NC(=O)c1cnc2ccc(C)cc2c1Cl,11.6,> 100,>8.6,
O=C(NCCO)c1cn(Cc2ccc(F)cc2)c2ccccc2c1=O,6.9,> 100,>14,
COC(=O)[C@H](CO)NC(=O)c1cnc2c(Cl)cccc2c1Cl,6.7,> 100,>15,
COC(=O)[C@H](CO)NC(=O)c1cnc2ccccc2c1Cl,1.1,> 100,>90,59.6
Cn1cc(C(=O)NCCO)c(=O)c2ccccc21,8.7,> 100,>11,44.2
COC(=O)CNC(=O)c1cnc2ccccc2c1Cl,5.4,> 100,>18,79
CC(C)C[C@@H](CO)NC(=O)c1cnc2ccccc2c1Cl,7.9,> 100,>12,71.9
COC(=O)[C@H](CO)NC(=O)c1cnc2ccc(F)cc2c1Cl,5.8,> 100,>17,

# Further lines, with some results ahead:
EC50 [2] [µM],SMILES,CC50 [1] [µM],Ratio [3],"level, % of control (Nucleic Acid) [%]"
5.1,O=C(NCCO)c1c[nH]c2ccc(Cl)cc2c1=O,> 100,>19,
2.9,COC(=O)[C@H](CSC)NC(=O)c1cnc2ccccc2c1Cl,68.4,22,
2.7,O=C(NCCO)c1cnc2ccccc2c1Cl,> 100,>37,
12,COC(=O)[C@H](CO)NC(=O)c1cnc2ccc(Cl)cc2c1Cl,> 100,>8.3,
4,O=C(N[C@H](CO)Cc1ccccc1)c1cnc2ccccc2c1Cl,> 100,>25,
5.7,COC(=O)[C@H](C)NC(=O)c1cnc2ccccc2c1Cl,81.3,14,
7,COC(=O)[C@@H](NC(=O)c1cnc2ccccc2c1Cl)[C@@H](C)O,> 100,>14,82.4
10,COC(=O)[C@H](Cc1c[nH]c2ccccc12)NC(=O)c1cnc2ccccc2c1Cl,> 100,>19,
3.7,O=C(NCCO)c1c[nH]c2ccccc2c1=O,> 100,>27,
5.6,COC(=O)[C@@H](NC(=O)c1cnc2ccccc2c1Cl)C(C)C,17.6,3.1,
13,COC(=O)[C@@H](NC(=O)c1cnc2cc(C)ccc2c1Cl)[C@@H](C)O,> 100,>14,92.7
6.6,O=C(NCCCO)c1cnc2ccccc2c1Cl,> 100,>15,
1.3,CC[C@H](C)[C@H](NC(=O)c1cnc2ccccc2c1Cl)C(=O)OC,23.3,17,
